S1P4 antag – S1P4 receptor antagonists, primary screen, cell-based; Sphingosine 1-phosphate receptor 4 (Homo sapiens), O95977; S1P4-expressing cells, antagonist mode, reporter read-out; inhibition, % at 4.98 µM; 0.26% of 220,000 active; in the data active = inhibition above about 29%;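 note: 0% = wells stimulated with agonist and 100% = vehicle wells without agonist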
S1P3 antag – S1P3 receptor antagonists, primary screen, cell-based. Sphingosine 1-phosphate receptor 3 (Homo sapiens), Q99500. CHO S1P3 NFAT-BLA reporter, FRET fluorescence, antagonist mode. inhibition, % at 4.98 µM. 0.27% of 170,000 active;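 active = inhibition above the plate cutoff, the mean inhibition of test wells on that plate plus 3 SD, cut at about 28% in these data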;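 note: cells challenged with S1P at its EC80 of 0.8 µM; blue over green emission ratio from cleaved BLA substrate after 4 h stimulation; 0% = S1P-stimulated wells and 100% = unstimulated DMSO-only wells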
MDM2 E3 inh – MDM2-luciferase reporter signal enhancers, primary screen, MDM2 E3 ligase inhibitor project, cell-based, luminescence, 1536-well; signal enhancement, % at 5 µM; 0.11% of 210,000 active; E3 ubiquitin-protein ligase Mdm2 (Homo sapiens), Q00987; cell-based MDM2 ubiquitination luciferase reporter, 2 h; 0 = plate control, 100 = twice control, blank-subtracted; AID 1230, 2008;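 active = signal enhancement of 30% or more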;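 note: luminescence tracks abundance of the self-degrading MDM2-luciferase fusion protein; higher signal means inhibition of MDM2 E3 ligase activity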
Target sequence (Q00987 whole entry, looked up, the tested form may be a part): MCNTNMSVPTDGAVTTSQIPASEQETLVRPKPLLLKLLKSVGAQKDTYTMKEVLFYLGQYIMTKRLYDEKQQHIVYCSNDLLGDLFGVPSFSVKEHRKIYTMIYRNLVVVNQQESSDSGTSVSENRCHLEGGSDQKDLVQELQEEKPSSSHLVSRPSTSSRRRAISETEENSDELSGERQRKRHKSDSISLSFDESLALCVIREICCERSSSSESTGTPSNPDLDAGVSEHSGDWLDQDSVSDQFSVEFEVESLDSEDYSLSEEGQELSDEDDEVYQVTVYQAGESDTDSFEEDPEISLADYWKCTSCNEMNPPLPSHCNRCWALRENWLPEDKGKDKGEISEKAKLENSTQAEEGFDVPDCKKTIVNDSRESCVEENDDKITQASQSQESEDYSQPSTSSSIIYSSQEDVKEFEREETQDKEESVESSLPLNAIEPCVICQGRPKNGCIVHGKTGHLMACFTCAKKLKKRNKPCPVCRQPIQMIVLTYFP
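Material: stable MDM2–luciferase fusion reporter cells / Quantity: 2000 cells/well / Dosing: single 5 µM compound dose, 0.2% final DMSO / Buffer or medium: DMEM / Schedule: 4 h cell settling then 2 h compound exposure, 37 °C / Detection: luminescence with SteadyLite reagent, 15 min at room temperature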
S1P4 ag – S1P4 receptor agonists, primary screen, cell-based | 0.35% of 220,000 active | S1P4-expressing cell line, agonist reporter assay | activation, % at 4.98 µM | Sphingosine 1-phosphate receptor 4 (Homo sapiens), O95977; in the data active = activation above about 11%;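 note: 0% = DMSO vehicle and 100% = reference agonist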
L major viab – Leishmania major promastigote growth inhibition, primary screen. 9% of 200,000 active. AID 1063, 2008. inhibition, % at 10 µM. Leishmania major promastigotes, resazurin fluorescence viability; in the data active = inhibition above about 50%;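 note: promastigotes grown with compound for 44 hours at 28 °C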
* = called active by the depositor; nt = no result given. Shown is part of a subset that was picked to be rich in hits.

SMILES	S1P4 antag	S1P3 antag	MDM2 E3 inh	S1P4 ag	L major viab
COc1ccc(-c2nnn(CC(=O)NCCc3ccc(OC)c(OC)c3)n2)cc1	7	-7	20	-1	-5
CCCCN(C)CCC(=O)Nc1ccc(C)cc1	-13	-4	-3	0	90*
Cc1ccc(C(=O)Nc2ccc(C(=O)N/N=C/c3c[nH]c4ccccc34)cc2)cc1	-12	8	nt	3	73*
CCCCCNc1nc2sc3c(c2c(=O)n1-c1cccc(Cl)c1)CCN(C)C3	5	-5	1	0	nt
CCOc1ccccc1CN1CCN(Cc2[nH]c3ccccc3c2C)CC1CCO (stereo unspecified)	3	-8	-2	3	31
Cc1nnc(SCC(=O)Nc2ccc(Cl)cn2)s1	-17	-4	-9	-1	57*
Cn1c(=O)c2c(SCc3cccnc3)nc(CC(C)(C)C)nc2n(C)c1=O	-15	19	-19	0	91*
S=C(c1cn(Cc2ccc(Br)cc2)c2ccccc12)N1CCOCC1	-12	-1	3	0	39
COc1ccc(N2CCN(C(c3cccs3)C(C)NS(C)(=O)=O)CC2)cc1 (stereo unspecified)	-4	4	-13	2	-7
CN(C)CCC1CCN(c2cc(C#N)c(C#N)cc2[N+](=O)[O-])CC1	-6	-13	-16	1	55*
CCOc1cc(/C=C(\C#N)C(=O)Nc2ccccc2[N+](=O)[O-])ccc1OCc1cccc2ccccc12	-14	-2	-8	2	-2
CC(C)N(Cc1nc(-c2ccc(Cl)cc2)no1)Cc1nccn1C	-8	-7	2	3	2
O=C(CSc1ccc(F)cc1)NC(=O)NCc1ccccc1	-19	7	-1	-1	-4
C=CCn1c(=O)/c(=C/c2ccc(F)cc2)s/c1=C(\C#N)c1nnc2n1CCCCC2	-14	7	-1	-2	61*
Cc1cc(=O)[nH]c(N/N=C/c2ccccc2C(F)(F)F)n1	11	-19	-14	1	1
O=C1c2cccc3c([N+](=O)[O-])ccc(c23)C(=O)N1c1nccs1	99*	nt	-9	0	64*
COCCCN(C(=O)Nc1cccc(Cl)c1)C(C)c1ccccn1 (stereo unspecified)	-5	nt	-10	0	7
CCC(C)NCCOCCOc1ccc(Br)cc1 (stereo unspecified)	-19	2	-16	1	89*
CCCCC(=O)NC(=S)Nc1cccc(NC(=O)c2ccccc2)c1	-13	-16	-2	-4	98*
O=C(Cn1cncn1)N/N=C/c1ccc(Cl)cc1	-5	11	-2	1	-4
Cc1cc(C(=O)N/N=C/c2cc(Br)cc(Br)c2OC(=O)c2ccccc2)n[nH]1	-22	-4	-4	0	81*
CSCC[C@H](NC(=O)OC(C)(C)C)c1nnc(SCC=C(C)C)o1	-4	-8	-19	1	6
COc1ccc(C2C(C(=O)N3CCOCC3)CCC(=O)N2c2cc(OC)c(OC)c(OC)c2)cc1 (stereo unspecified)	1	nt	-9	-2	-5
O=C(Nc1ccc(Cl)c(S(=O)(=O)Nc2ccccc2Cl)c1)c1cccs1	-6	-6	5	0	77*
COc1ccccc1C1c2[nH]c3ccccc3c2CCN1Cc1cnc(C)s1 (stereo unspecified)	-8	-17	-9	-1	27
SMILES	S1P4 antag	S1P3 antag	MDM2 E3 inh	S1P4 ag	L major viab
C=CCn1c(SCC(=O)NC2CC2)nc2sc(CC)cc2c1=O	7	3	-9	1	58*
CCOCCCNC(=O)/C(C#N)=C/c1cc(C)c(O)c(C)c1	5	5	2	2	3
CCn1c(O)c(N=NC(=O)c2cccs2)c2ccccc21	-12	-5	3	1	11
C(/CCc1ccccc1)=N\Nc1nc2ccccc2[nH]1	-2	21	-55	-2	67*
O=C(Nc1nc(-c2ccc3ccccc3c2)cs1)C1CCN(S(=O)(=O)c2cccs2)CC1	-4	-6	-16	0	91*
CCOc1ccccc1C(=O)N1CCN=C1SCc1cccnc1	7	0	-10	-1	-1
CCOc1ccc(S(=O)(=O)NC2CCCCCC2)cc1	-9	2	6	1	-3
